# Laboratory results: ChEMBL document CHEMBL4689842, “EUbOPEN Chemogenomics Library wave 1” (2021)
# Where “and” joins values, the source holds several entries; their conditions need not be identical. Equal values may be shown once.
# Tested on: U2OS
# Test: Multiplex assay against U2OS
# Format: toxicity, cell-based
# Conditions: human
# Procedure, shortened: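 Cells stained live at seeding with Hoechst33342, BioTracker Green Microtubule Cytoskeleton Dye, MitoTracker Red and Annexin V Alexa Fluor 680 were imaged on a CQ1 microscope at 37°C and 5% CO2 after compound addition. Their classification by CellPathfinder machine-learning gating ran from Hoechst high-intensity objects versus normal cells, to healthy, pyknosed or fragmented nuclei among normal cells, to mitotic or apoptotic among pyknosed cells. Tubulin, mitochondrial-mass and membrane-permeability phenotypes are per cents of healthy-nucleus cells.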
# [1] = 12 h, 1 µM, compound concentration 1 uM, replicate 1
# [2] = 12 h, 1 µM, compound concentration 1 uM, replicate 2
# [3] = 12 h, 10 µM, compound concentration 10 uM, replicate 1
# [4] = 12 h, 10 µM, compound concentration 10 uM, replicate 2
# [5] = 24 h, 1 µM, compound concentration 1 uM, replicate 1
# [6] = 24 h, 1 µM, compound concentration 1 uM, replicate 2
# [7] = 24 h, 10 µM, compound concentration 10 uM, replicate 1
# [8] = 24 h, 10 µM, compound concentration 10 uM, replicate 2
# [9] = 48 h, 1 µM, compound concentration 1 uM, replicate 1
# [10] = 48 h, 1 µM, compound concentration 1 uM, replicate 2
# [11] = 48 h, 10 µM, compound concentration 10 uM, replicate 1
# [12] = 48 h, 10 µM, compound concentration 10 uM, replicate 2
compound,measurement,setting,value
CCN1CCN(Cc2ccc(Nc3ncc(F)c(-c4cc(F)c5nc(C)n(C(C)C)c5c4)n3)nc2)CC1.CS(=O)(=O)O,Population Apoptotic (%),[1],46%
same,Population Fragmented Nuclei (%),[1],18%
same,Population Healthy Nuclei (%),[1],63%
same,Population Hoechst High Intensity Objects (%),[1],8%
same,Population Membrane Permeable-Phenotype (%),[1],4%
same,Population Mitochondria Different-Phenotype (%),[1],92%
same,Population Mitotic Cells (%),[1],53%
same,Population Normal (%),[1],91%
same,Population Pyknosed Nuclei (%),[1],17%
same,Population Tubulin-Different-Phenotype (%),[1],91%
same,Total Cell Count,[1],160
same,Population Apoptotic (%),[2],40%
same,Population Fragmented Nuclei (%),[2],17%
same,Population Healthy Nuclei (%),[2],67%
same,Population Hoechst High Intensity Objects (%),[2],6%
same,Population Membrane Permeable-Phenotype (%),[2],8%
same,Population Mitochondria Different-Phenotype (%),[2],91%
same,Population Mitotic Cells (%),[2],60%
same,Population Normal (%),[2],93%
same,Population Pyknosed Nuclei (%),[2],14%
same,Population Tubulin-Different-Phenotype (%),[2],97%
same,Total Cell Count,[2],73
same,Population Apoptotic (%),[3],82%
same,Population Fragmented Nuclei (%),[3],35%
same,Population Healthy Nuclei (%),[3],29%
same,Population Hoechst High Intensity Objects (%),[3],5%
same,Population Membrane Permeable-Phenotype (%),[3],66%
same,Population Mitochondria Different-Phenotype (%),[3],100%
same,Population Mitotic Cells (%),[3],18%
same,Population Normal (%),[3],94%
same,Population Pyknosed Nuclei (%),[3],35%
same,Total Cell Count,[3],151
same,Population Apoptotic (%),[4],83%
same,Population Fragmented Nuclei (%),[4],32%
same,Population Healthy Nuclei (%),[4],22%
same,Population Hoechst High Intensity Objects (%),[4],9%
same,Population Membrane Permeable-Phenotype (%),[4],88%
same,Population Mitochondria Different-Phenotype (%),[4],94%
same,Population Mitotic Cells (%),[4],16%
same,Population Normal (%),[4],90%
same,Population Pyknosed Nuclei (%),[4],45%
same,Population Tubulin-Different-Phenotype (%),[4],100%
same,Total Cell Count,[4],88
same,Population Apoptotic (%),[5],53%
same,Population Fragmented Nuclei (%),[5],19%
same,Population Healthy Nuclei (%),[5],59%
same,Population Hoechst High Intensity Objects (%),[5],8%
same,Population Membrane Permeable-Phenotype (%),[5],10%
same,Population Mitochondria Different-Phenotype (%),[5],91%
same,Population Mitotic Cells (%),[5],46%
same,Population Normal (%),[5],91%
same,Population Pyknosed Nuclei (%),[5],20%
same,Population Tubulin-Different-Phenotype (%),[5],89%
same,Total Cell Count,[5],171
same,Population Apoptotic (%),[6],58%
same,Population Fragmented Nuclei (%),[6],20%
same,Population Healthy Nuclei (%),[6],61%
same,Population Hoechst High Intensity Objects (%),[6],10%
same,Population Membrane Permeable-Phenotype (%),[6],21%
same,Population Mitochondria Different-Phenotype (%),[6],85%
same,Population Mitotic Cells (%),[6],41%
same,Population Normal (%),[6],89%
same,Population Pyknosed Nuclei (%),[6],17%
same,Population Tubulin-Different-Phenotype (%),[6],87%
same,Total Cell Count,[6],75
same,Population Apoptotic (%),[7],96%
same,Population Fragmented Nuclei (%),[7],41%
same,Population Healthy Nuclei (%),[7],8%
same,Population Hoechst High Intensity Objects (%),[7],8%
same,Population Membrane Permeable-Phenotype (%),[7],72%
same,Population Mitochondria Different-Phenotype (%),[7],90%
same,Population Mitotic Cells (%),[7],3%
same,Population Normal (%),[7],91%
same,Population Pyknosed Nuclei (%),[7],49%
same,Population Tubulin-Different-Phenotype (%),[7],90%
same,Total Cell Count,[7],135
same,Population Apoptotic (%),[8],97%
same,Population Fragmented Nuclei (%),[8],27%
same,Population Healthy Nuclei (%),[8],13%
same,Population Hoechst High Intensity Objects (%),[8],20%
same,Population Membrane Permeable-Phenotype (%),[8],100%
same,Population Mitochondria Different-Phenotype (%),[8],87%
same,Population Mitotic Cells (%),[8],2%
same,Population Normal (%),[8],79%
same,Population Pyknosed Nuclei (%),[8],59%
same,Population Tubulin-Different-Phenotype (%),[8],100%
same,Total Cell Count,[8],74
same,Population Apoptotic (%),[9],55%
same,Population Fragmented Nuclei (%),[9],26%
same,Population Membrane Permeable-Phenotype (%),[9],18%
same,Population Mitochondria Different-Phenotype (%),[9],82%
same,Population Mitotic Cells (%),[9],44%
same,Population Pyknosed Nuclei (%),[9],21%
same,Population Tubulin-Different-Phenotype (%),[9],79%
same,Total Cell Count,[9],215
same,Population Apoptotic (%),[10],64%
same,Population Fragmented Nuclei (%),[10],25%
same,Population Healthy Nuclei (%),[10],51%
same,Population Hoechst High Intensity Objects (%),[10],8%
same,Population Membrane Permeable-Phenotype (%),[10],31%
same,Population Mitochondria Different-Phenotype (%),[10],71%
same,Population Mitotic Cells (%),[10],35%
same,Population Normal (%),[10],91%
same,Population Pyknosed Nuclei (%),[10],22%
same,Population Tubulin-Different-Phenotype (%),[10],84%
same,Total Cell Count,[10],81
same,Population Apoptotic (%),[11],98%
same,Population Fragmented Nuclei (%),[11],43%
same,Population Healthy Nuclei (%),[11],2%
same,Population Hoechst High Intensity Objects (%),[11],15%
same,Population Membrane Permeable-Phenotype (%),[11],100%
same,Population Mitochondria Different-Phenotype (%),[11],100%
same,Population Mitotic Cells (%),[11],1%
same,Population Normal (%),[11],84%
same,Population Pyknosed Nuclei (%),[11],53%
same,Population Tubulin-Different-Phenotype (%),[11],100%
same,Total Cell Count,[11],137
same,Population Apoptotic (%),[12],100%
same,Population Fragmented Nuclei (%),[12],17%
same,Population Healthy Nuclei (%),[12],45%
same,Population Hoechst High Intensity Objects (%),[12],34%
same,Population Mitochondria Different-Phenotype (%),[12],95%
same,Population Mitotic Cells (%),[12],0%
same,Population Normal (%),[12],65%
same,Population Pyknosed Nuclei (%),[12],36%
same,Population Tubulin-Different-Phenotype (%),[12],95%
same,Total Cell Count,[12],70
Cl.O=C(c1ccc(Nc2nccc(-c3cc4ccccc4s3)n2)cc1)N1CCC(N2CCCC2)CC1,Population Apoptotic (%),[1],31%
same,Population Fragmented Nuclei (%),[1],8%
same,Population Healthy Nuclei (%),[1],80%
same,Population Hoechst High Intensity Objects (%),[1],1%
same,Population Membrane Permeable-Phenotype (%),[1],18%
same,Population Mitochondria Different-Phenotype (%),[1],11%
same,Population Mitotic Cells (%),[1],68%
same,Population Normal (%),[1],98%
same,Population Pyknosed Nuclei (%),[1],11%
same,Population Tubulin-Different-Phenotype (%),[1],18%
same,Total Cell Count,[1],145
same,Population Apoptotic (%),[2],0%
same,Population Fragmented Nuclei (%),[2],20%
same,Population Healthy Nuclei (%),[2],75%
same,Population Hoechst High Intensity Objects (%),[2],25%
same,Population Membrane Permeable-Phenotype (%),[2],13%
same,Population Mitochondria Different-Phenotype (%),[2],19%
same,Population Mitotic Cells (%),[2],100%
same,Population Normal (%),[2],74%
same,Population Pyknosed Nuclei (%),[2],4%
same,Population Tubulin-Different-Phenotype (%),[2],19%
same,Total Cell Count,[2],110
same,Population Apoptotic (%),[3],68% and 85%
same,Population Fragmented Nuclei (%),[3],15% and 25%
same,Population Healthy Nuclei (%),[3],6%
same,Population Hoechst High Intensity Objects (%),[3],5% and 7%
same,Population Membrane Permeable-Phenotype (%),[3],46% and 76%
same,Population Mitochondria Different-Phenotype (%),[3],92%
same,Population Mitotic Cells (%),[3],31% and 14%
same,Population Normal (%),[3],94% and 92%
same,Population Pyknosed Nuclei (%),[3],77% and 66%
same,Total Cell Count,[3],174 and 176
same,Population Apoptotic (%),[4],93% and 70%
same,Population Fragmented Nuclei (%),[4],35% and 26%
same,Population Healthy Nuclei (%),[4],7% and 13%
same,Population Membrane Permeable-Phenotype (%),[4],50% and 54%
same,Population Mitochondria Different-Phenotype (%),[4],100% and 81%
same,Population Normal (%),[4],78% and 93%
same,Population Pyknosed Nuclei (%),[4],57% and 60%
same,Population Tubulin-Different-Phenotype (%),[4],100% and 90%
same,Total Cell Count,[4],73
same,Population Apoptotic (%),[5],38%
same,Population Fragmented Nuclei (%),[5],10%
same,Population Healthy Nuclei (%),[5],81%
same,Population Hoechst High Intensity Objects (%),[5],3%
same,Population Membrane Permeable-Phenotype (%),[5],19%
same,Population Mitochondria Different-Phenotype (%),[5],16%
same,Population Mitotic Cells (%),[5],61%
same,Population Normal (%),[5],96%
same,Population Pyknosed Nuclei (%),[5],8%
same,Population Tubulin-Different-Phenotype (%),[5],14%
same,Total Cell Count,[5],148
same,Population Apoptotic (%),[6],44%
same,Population Fragmented Nuclei (%),[6],25%
same,Population Healthy Nuclei (%),[6],68%
same,Population Hoechst High Intensity Objects (%),[6],14%
same,Population Membrane Permeable-Phenotype (%),[6],12%
same,Population Mitochondria Different-Phenotype (%),[6],11%
same,Population Mitotic Cells (%),[6],55%
same,Population Normal (%),[6],85%
same,Population Pyknosed Nuclei (%),[6],5%
same,Population Tubulin-Different-Phenotype (%),[6],13%
same,Total Cell Count,[6],97
same,Population Apoptotic (%),[7],94% and 98%
same,Population Fragmented Nuclei (%),[7],31% and 18%
same,Population Healthy Nuclei (%),[7],4% and 9%
same,Population Hoechst High Intensity Objects (%),[7],12% and 23%
same,Population Membrane Permeable-Phenotype (%),[7],100%
same,Population Mitochondria Different-Phenotype (%),[7],100% and 80%
same,Population Mitotic Cells (%),[7],5% and 1%
same,Population Normal (%),[7],87% and 76%
same,Population Pyknosed Nuclei (%),[7],63% and 71%
same,Population Tubulin-Different-Phenotype (%),[7],100%
same,Total Cell Count,[7],171 and 213
same,Population Apoptotic (%),[8],100%
same,Population Fragmented Nuclei (%),[8],36% and 26%
same,Population Healthy Nuclei (%),[8],16%
same,Population Hoechst High Intensity Objects (%),[8],14% and 31%
same,Population Mitotic Cells (%),[8],0%
same,Population Normal (%),[8],85% and 68%
same,Population Pyknosed Nuclei (%),[8],59% and 58%
same,Population Tubulin-Different-Phenotype (%),[8],87%
same,Total Cell Count,[8],192 and 76
same,Population Apoptotic (%),[11],98%
same,Population Fragmented Nuclei (%),[11],32%
same,Population Healthy Nuclei (%),[11],6%
same,Population Hoechst High Intensity Objects (%),[11],26%
same,Population Membrane Permeable-Phenotype (%),[11],75%
same,Population Mitochondria Different-Phenotype (%),[11],100%
same,Population Mitotic Cells (%),[11],1%
same,Population Normal (%),[11],73%
same,Population Pyknosed Nuclei (%),[11],61%
same,Population Tubulin-Different-Phenotype (%),[11],100%
same,Total Cell Count,[11],154
same,Population Apoptotic (%),[12],100%
same,Population Fragmented Nuclei (%),[12],28%
same,Population Healthy Nuclei (%),[12],50%
same,Population Hoechst High Intensity Objects (%),[12],44%
same,Population Membrane Permeable-Phenotype (%),[12],100%
same,Population Mitotic Cells (%),[12],0%
same,Population Normal (%),[12],55%
same,Population Pyknosed Nuclei (%),[12],21%
same,Total Cell Count,[12],77
